One molecule from PMC10127574 (ACS chemical biology, 2015) can be followed below.

One data set concerns the target T1, extracellular IDE (Homo sapiens, UniProt P14735).
T1 sequence (P14735 1-1019): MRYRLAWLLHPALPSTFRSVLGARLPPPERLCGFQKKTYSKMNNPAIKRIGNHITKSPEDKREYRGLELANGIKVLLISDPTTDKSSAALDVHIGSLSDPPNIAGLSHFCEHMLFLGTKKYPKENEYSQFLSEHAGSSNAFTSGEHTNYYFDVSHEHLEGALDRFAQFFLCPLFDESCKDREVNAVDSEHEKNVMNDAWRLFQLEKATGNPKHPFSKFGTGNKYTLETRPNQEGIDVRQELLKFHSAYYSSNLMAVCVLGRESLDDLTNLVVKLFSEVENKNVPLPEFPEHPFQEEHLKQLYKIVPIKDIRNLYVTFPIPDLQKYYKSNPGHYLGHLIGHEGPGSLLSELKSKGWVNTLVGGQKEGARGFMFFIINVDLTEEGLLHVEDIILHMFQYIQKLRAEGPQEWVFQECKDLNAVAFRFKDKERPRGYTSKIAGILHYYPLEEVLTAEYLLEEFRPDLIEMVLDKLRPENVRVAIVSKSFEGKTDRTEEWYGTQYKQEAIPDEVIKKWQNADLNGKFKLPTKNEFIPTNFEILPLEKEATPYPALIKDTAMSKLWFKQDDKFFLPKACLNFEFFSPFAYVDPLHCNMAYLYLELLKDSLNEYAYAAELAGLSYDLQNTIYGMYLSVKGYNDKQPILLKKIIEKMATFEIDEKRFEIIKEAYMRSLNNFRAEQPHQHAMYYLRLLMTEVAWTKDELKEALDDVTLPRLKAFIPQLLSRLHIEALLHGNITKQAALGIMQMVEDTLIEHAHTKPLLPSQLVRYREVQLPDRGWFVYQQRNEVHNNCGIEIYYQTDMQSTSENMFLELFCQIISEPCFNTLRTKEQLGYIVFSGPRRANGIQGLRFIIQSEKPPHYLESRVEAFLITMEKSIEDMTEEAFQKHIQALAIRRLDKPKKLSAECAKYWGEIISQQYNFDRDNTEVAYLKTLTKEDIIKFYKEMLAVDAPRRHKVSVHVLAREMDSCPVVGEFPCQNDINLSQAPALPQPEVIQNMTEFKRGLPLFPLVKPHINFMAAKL
The data set can be described thus: cell-based IDE activity assay. Summed up: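 Extracellular IDE secreted by HEK-293 cells, harvested mechanically rather than by trypsin, served as the endogenous enzyme source. Activity was read by fluorescence polarization with fluoresceinated, biotinylated Aß peptide (FAßB) in DTT-free solutions. The primary screen used a nominal compound concentration of 6 μM. Confirmed hits were retested in dose-response format to give apparent IC50.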

The target in data set [1] is T2, recombinant wild-type IDE (WT-IDE) (Homo sapiens, UniProt P14735).
T2 sequence (P14735 1-1019): T1 sequence (P14735 1-1019)
Kind of data set: cell-free IDE activity assay with fluorogenic peptide substrate FRET1. The data set is classed as biochemical.

Data set [2] addresses T3, cysteine-free form of IDE (CF-IDE) (Homo sapiens, UniProt P14735, C819S, form not given).
T3 sequence (P14735 42-1019 C819S): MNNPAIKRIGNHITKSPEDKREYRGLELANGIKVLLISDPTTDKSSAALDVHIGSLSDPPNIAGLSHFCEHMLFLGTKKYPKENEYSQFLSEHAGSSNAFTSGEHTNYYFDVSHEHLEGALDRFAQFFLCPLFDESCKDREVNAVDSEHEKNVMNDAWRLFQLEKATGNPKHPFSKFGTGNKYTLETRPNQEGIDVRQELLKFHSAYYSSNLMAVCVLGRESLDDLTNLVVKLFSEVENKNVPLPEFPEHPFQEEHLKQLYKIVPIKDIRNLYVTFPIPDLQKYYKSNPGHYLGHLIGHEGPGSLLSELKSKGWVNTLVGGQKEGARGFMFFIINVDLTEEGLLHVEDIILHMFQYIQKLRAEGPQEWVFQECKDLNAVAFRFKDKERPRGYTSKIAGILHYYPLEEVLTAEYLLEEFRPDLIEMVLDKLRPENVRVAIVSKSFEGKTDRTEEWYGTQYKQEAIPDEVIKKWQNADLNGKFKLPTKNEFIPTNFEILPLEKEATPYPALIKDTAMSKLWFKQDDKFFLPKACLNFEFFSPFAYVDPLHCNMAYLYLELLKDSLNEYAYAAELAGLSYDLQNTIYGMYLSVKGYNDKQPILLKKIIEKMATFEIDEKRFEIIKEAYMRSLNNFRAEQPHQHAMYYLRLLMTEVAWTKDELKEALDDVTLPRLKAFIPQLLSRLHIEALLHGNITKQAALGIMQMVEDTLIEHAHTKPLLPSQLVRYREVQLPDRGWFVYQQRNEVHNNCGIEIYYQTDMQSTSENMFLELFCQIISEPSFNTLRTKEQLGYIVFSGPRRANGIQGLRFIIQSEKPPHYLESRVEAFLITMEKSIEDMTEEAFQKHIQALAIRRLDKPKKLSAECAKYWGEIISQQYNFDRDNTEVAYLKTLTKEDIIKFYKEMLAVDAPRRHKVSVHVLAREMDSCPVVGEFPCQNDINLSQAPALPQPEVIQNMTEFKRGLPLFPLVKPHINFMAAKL
The data set can be described thus: IDE activity assay with FRET1 using cysteine-free IDE. The data set is classed as biochemical. The settings on record: read-out: ki CF-IDE.

The test system of data set [3] is cysteines (proteome-wide). Kind of data set: proteome-wide activity-based protein-profiling assay.
A short description of data set [4]: chemical stability in PBS. The format is physicochemical.
The nature of data set [5]: solubility in assay buffer. The data set is classed as physicochemical. Particulars: aqueous buffer.
Data set [6] in a line: liver microsome stability, human. The data set is classed as in vitro ADME. Particulars: human liver microsomes. For orientation: Liver microsomes are a subcellular fraction often used to study metabolism.
The nature of data set [7]: liver microsome stability, mouse. The format is in vitro ADME. Particulars: mouse liver microsomes.

≈ marks a conversion by molar mass, not a printed value. Like-named read-outs stand apart in the source and are kept apart here. Bounds are passed on as bounds.

What is called IC50 is the point on the concentration scale where inhibition reaches its midpoint. Usually Ki stands for the equilibrium dissociation constant of an inhibitor or competing ligand from its target. What is called solubility is how much of the substance goes into solution per volume. High values mean much dissolved substance, low ones little dissolved substance. Take `O=c1c2cc(F)ccc2sn1-c1cc(S(=O)(=O)N2CCOCC2)ccc1N1CCOCC1` [Compound 8, 5-fluoro-2-(2-morpholin-4-yl-5-morpholin-4-ylsulfonylphenyl)-1,2-benzothiazol-3-one]: the 50% inhibitory concentration (IC50) at extracellular IDE (read-out: IC50^app cell-based, Table 2) was found to be 110 nM; on extracellular IDE (read-out: IC50^app in cells, FAßB, Table 3, n=4), 110 ± 12 nM; in data set [1] (read-out: IC50^app cell-free, Table 2), 63 nM; in data set [1] (read-out: IC50^app in vitro, FRET1, Table 3, n=5), 63 ± 8.1 nM. Also, the “BEI (binding efficiency index, pIC50^app/MW, kDa)” value in data set [1] was determined as 15. The Ki in data set [2] amounted to 8370 nM. The “reactivity with cysteines in proteome-wide activity-based protein profiling” value in data set [3] is reported as “minimal reactivity”. Also, the “Chemical stability in PBS” value in data set [4] is >> 48 hr. In data set [5], this molecule registered a solubility of 5.1 µM (≈ 2.45 µg/mL). The “Liver microsome stability, Human” value in data set [6] is listed as over 120 min. Also, in data set [7], the “Liver microsome stability, Mouse” value worked out at 24 min.
